Source: ChEMBL document CHEMBL3621183, “Discovery and crystallography of bicyclic arylaminoazines as potent inhibitors of HIV-1 reverse transcriptase” (Bioorg Med Chem Lett, 2015)
pEC50: −log10 of the molar value. In brackets after ≈: the same amount, converted by molar mass.

Experiments:
MT2 = experiment: Cytotoxicity against human MT2 cells assessed as growth inhibition by MTT assay; format: cell-based
[1] = tested on: Human immunodeficiency virus 1; experiment: Antiviral activity against wild type HIV1 3B infected in human MT2 cells assessed as protection against viral infection by MTT assay; format: functional, organism-based; conditions: Human immunodeficiency virus 1, 3B
How it was run: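 HIV-1 IIIB strain tested in MT-2 human T-cells. […] Triplicate samples at each concentration.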

[2] = tested on: Human immunodeficiency virus 1; experiment: Antiviral activity against HIV1 3B harboring reverse transcriptase Y181C mutant infected in human MT2 cells assessed as protection against viral infection by MTT assay; format: functional, organism-based; conditions: for EC50: mt2; for pEC50: Human immunodeficiency virus 1, 3B, MT2, read-out: EC50
How it was run: (§1)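 MT-2 human T-cells infected with the HIV-1 IIIB strain carrying the listed RT mutation. […] Triplicate samples at each concentration. Compounds were >95% pure by HPLC.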

[3] = tested on: Human immunodeficiency virus 1; experiment: Antiviral activity against HIV1 3B harboring reverse transcriptase K103N/Y181C double mutant infected in human MT2 cells assessed as protection against viral infection by MTT assay; format: functional, organism-based; conditions: for EC50: mt2; for pEC50: Human immunodeficiency virus 1, 3B, MT2, read-out: EC50; how it was run: as §1
[4] = Aqueous solubility of the compound in Britton-Robinson buffer at pH 6.5 at 25 degC by shake flask method; format: physicochemical
How it was run: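 Shake-flask method. Supernatant collected through a 0.2 μm syringe filter and quantified by UV-vis spectrophotometry.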

Row | SMILES | CC50 (MT2) [nM] | pEC50 [1] | EC50 [2] | EC50 [3] | pEC50 [2] | pEC50 [3] | solubility thermodynamic [4] [µg/mL]
1 | N#Cc1ccc(Nc2nccc(Nc3ccn4cc(C#N)cc4c3)n2)cc1 | > 100000 | 6.70 | Not Active | Not Active | – | – | –
2 | Cc1cn2cc(C#N)cc2cc1Nc1ccnc(Nc2ccc(C#N)cc2)n1 | 72000 | 7.52 | – | – | 6.29 | 5.21 | –
3 | Cc1c(Nc2ccnc(Nc3ccc(C#N)cc3)n2)ccn2cc(C#N)cc12 | > 100000 | 8.85 | – | – | 7.59 | 6.77 | –
4 | Cc1cn2cc(C#N)cc2c(C)c1Nc1ccnc(Nc2ccc(C#N)cc2)n1 | 10100 | 9.00 | – | – | 9.24 | 7.41 | 8.2 (≈ 21.6 µM)
5 | N#Cc1ccc(Nc2nccc(Nc3cc4cc(C#N)cn4cc3F)n2)cc1 | 76000 | 6.70 | – | – | 5.80 | 5.34 | –
6 | N#Cc1ccc(Nc2nccc(Nc3c(F)cn4cc(C#N)cc4c3F)n2)cc1 | 1000 | 8.85 | – | Not Active | 7.01 | – | –
7 | Cc1cn2cc(C#N)cc2c(C)c1Nc1ncnc(Nc2ccc(C#N)cc2)n1 | 16000 | 9.28 | – | – | 8.15 | 7.49 | 33.1 (≈ 87 µM)
8 | Cc1cn2cc(C#N)cc2c(C)c1Nc1nc(Cl)nc(Nc2ccc(C#N)cc2)n1 | 38000 | 4.85 | Not Active | Not Active | – | – | –
9 | N#Cc1ccc(Nc2ncnc(Nc3c(F)cn4cc(C#N)cc4c3F)n2)cc1 | 20000 | 8.57 | – | – | 6.64 | 5.66 | –
10 | Cc1c(Nc2nc(Nc3ccc(C#N)cc3)nc(OCCCN3CCOCC3)n2)ccn2cc(C#N)cc12 | 10000 | 5.72 | Not Active | Not Active | – | – | –
11 | N#Cc1ccc(Nc2nccc(Nc3ccc4cc(C#N)ccc4c3)n2)cc1 | > 100000 | 7.62 | – | – | 6.77 | 6.28 | –
12 | Cc1c(Nc2ccnc(Nc3ccc(C#N)cc3)n2)ccc2cc(C#N)ccc12 | > 100000 | 8.15 | – | – | 8.07 | 6.89 | –
13 | Cc1cc2cc(C#N)ccc2c(C)c1Nc1ccnc(Nc2ccc(C#N)cc2)n1 | 7800 | 8.54 | – | – | 8.66 | 8.16 | 12.2 (≈ 31.2 µM)
14 | N#Cc1ccc(Nc2nccc(Nc3ccc4cc(C#N)ccc4c3F)n2)cc1 | 45000 | 8.22 | – | – | 7.15 | 6.10 | –
15 | N#Cc1ccc(Nc2nccc(Nc3c(F)cc4cc(C#N)ccc4c3F)n2)cc1 | 4800 | 8.74 | – | – | 8.22 | 7.30 | –
16 | Cc1cc2cc(C#N)ccc2c(C)c1Nc1ncnc(Nc2ccc(C#N)cc2)n1 | 9500 | 8.96 | – | – | 8.89 | 8.15 | 28.7 (≈ 73.3 µM)
17 | Cc1cc2cc(C#N)ccc2c(C)c1Nc1nc(Cl)nc(Nc2ccc(C#N)cc2)n1 | 7500 | 8.64 | – | – | 7.39 | 7.17 | –
18 | N#Cc1ccc(Nc2ncnc(Nc3c(F)cc4cc(C#N)ccc4c3F)n2)cc1 | > 100000 | 8.92 | – | – | 8.15 | 7.19 | –
19 | N#Cc1ccc(Nc2nc(Nc3ccc4cc(C#N)ccc4c3)nc(OCCCN3CCOCC3)n2)cc1 | 1200 | 6.92 | Not Active | – | – | 6.82 | –
20 | Cc1c(Nc2nc(Nc3ccc(C#N)cc3)nc(OCCCN3CCOCC3)n2)ccc2cc(C#N)ccc12 | 5900 | 7.68 | – | – | 7.24 | 7.01 | –
21 | N#Cc1ccc(Nc2nc(Nc3ccc4cc(C#N)ccc4c3F)nc(OCCCN3CCOCC3)n2)cc1 | 3800 | 7.44 | – | – | 6.80 | 6.74 | –
22 | Cc1cc2cc(C#N)ccc2c(C)c1Nc1nc(Nc2ccc(C#N)cc2)nc(OCCCN2CCOCC2)n1 | 17000 | 7.77 | – | – | 7.44 | 7.80 | –
